# IMP-1 inh-1 = inhibitors of Pseudomonas aeruginosa IMP-1 metallo-beta-lactamase. purified IMP-1, nitrocefin hydrolysis, epi-absorbance fluorescence. inhibition, % at 5.6 µM. hit rate 0.45% among 290,000. AID 1556;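 active = inhibition above the mean plus 3 SD of all compounds in the same screening run, cut at about 4.5% in these data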;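 also: 0% = IMP-1 with DMSO and 100% = DMSO wells lacking enzyme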
#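 Assay system: purified recombinant IMP-1 beta-lactamase. Input: IMP-1 0.2 nM before substrate addition. Buffer or medium: Zinc- and detergent-supplemented HEPES buffer, pH 7.1. Schedule: 25 °C, 15 min preincubation, 25 min reaction. Signal: Epi-absorbance fluorescence, 480 nm excitation, 530 nm emission. Evaluation: percent inhibition from optical density relative to buffer-blank wells.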
# DNA FID counter = counter-screen for HCV NS3 helicase inhibitors: DNA intercalator displacement; DNA fluorescent intercalator displacement, fluorescence; hit rate 0.17% among 290,000; inhibition, % at 7.9 µM; in the data active = inhibition above about 37%;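 also: 0% = vehicle and 100% = reference compound; higher means more ethidium bromide displaced from hairpin DNA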
# VIM-2 inhibitor = blocks Pseudomonas aeruginosa VIM-2 metallo-beta-lactamase | purified VIM-2, nitrocefin hydrolysis, epi-absorbance fluorescence | inhibition, % at 5.6 µM | hit rate 0.89% among 290,000;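 active = inhibition above the mean of all tested compounds plus 3 SD, cutoff set per screening run, cut at about 7.5% in these data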;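 also: red hydrolysis product quenches plate fluorescence so inhibitors raise well fluorescence; 0% = enzyme with DMSO and 100% = DMSO without enzyme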
# SUMO HTRF inh = SUMOylation inhibition; P63279; inhibition, % at 35 µM; hit rate 0.36% among 290,000; AID 2006; HTRF SUMOylation assay, SAE1/SAE2 + UBC9, in vitro; in the data active = inhibition above about 50%, passing the limit was not always enough
# Target sequence (P63279 whole entry, looked up): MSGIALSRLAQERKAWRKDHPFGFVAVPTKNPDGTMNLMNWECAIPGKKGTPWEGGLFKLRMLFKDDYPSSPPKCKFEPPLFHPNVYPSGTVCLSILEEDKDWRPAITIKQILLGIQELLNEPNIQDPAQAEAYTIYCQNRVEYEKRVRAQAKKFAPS
# NS3 helicase inh = HCV NS3 helicase inhibition; AID 1800; inhibition, % at 10.9 µM; NS3 helicase DNA unwinding, Cy5 molecular beacon fluorescence; hit rate 0.56% among 290,000;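 active = inhibition above the mean of all tested compounds plus 3 SD, set per campaign, cut at about 35% in these data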;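 also: 0% = DMSO wells and 100% = thioflavine S control wells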
#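 System: Hepatitis C virus NS3 helicase domain fragment enzyme | Reagent: Annealed dual-labelled DNA beacon duplex, ATP-started | Compound dosing: 10.9 µM single point, 0.8% DMSO | Incubation: 1 h reaction at 25 °C, ATP-initiated | Technique: Cy5 fluorescence | Evaluation: Percent inhibition from t60/t0 fluorescence ratio | Benchmarks: Low DMSO, high thioflavine S at 110 µM | Replication: Singlicate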
# IMP-1 inh-2 = IMP-1 inhibition, counter-screen for VIM-2 inhibitors. inhibition, % at 5.6 µM. purified IMP-1, nitrocefin hydrolysis, epi-absorbance fluorescence. shares compounds with VIM-2 inhibitor. AID 1856. 1,300 tested, under 10 active; call rule not given here;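 also: 0% = enzyme with vehicle and 100% = vehicle without enzyme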
# VIM-2 FRET ctr = VIM-2 FRET inhibition, artifact counter-screen | shares compounds with VIM-2 inhibitor | purified VIM-2, CCF2 FRET substrate hydrolysis | inhibition, % at 5.6 µM | hit rate 23% among 1,300 | AID 1857;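 active = inhibition above the mean of all tested compounds plus 3 SD, cut at about 19% in these data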;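 also: 0% = VIM-2 plus DMSO and 100% = no enzyme wells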
# TEM-1 counter = TEM-1 inhibition, counter-screen for VIM-2 inhibitors. shares compounds with VIM-2 inhibitor. Purified TEM-1, nitrocefin hydrolysis, epi-absorbance fluorescence. inhibition, % at 5.6 µM. hit rate 3% among 1,300;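 active = inhibition above that campaign's mean inhibition plus 3 SD, cut at about 0.46% in these data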;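 also: 0% = TEM-1 with DMSO and 100% = TEM-1 with 100 µM potassium clavulanate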
# Target sequence (P62593 whole entry, looked up): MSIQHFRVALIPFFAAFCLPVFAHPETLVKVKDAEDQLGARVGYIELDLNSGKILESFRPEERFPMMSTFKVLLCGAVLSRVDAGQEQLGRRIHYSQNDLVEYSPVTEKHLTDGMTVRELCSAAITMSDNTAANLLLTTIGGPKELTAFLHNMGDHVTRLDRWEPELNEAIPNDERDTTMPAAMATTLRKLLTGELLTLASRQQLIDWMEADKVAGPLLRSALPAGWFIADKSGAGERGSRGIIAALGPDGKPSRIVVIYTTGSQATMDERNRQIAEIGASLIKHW
# VIM-2 inh conf = confirmation of P. aeruginosa VIM-2 metallo-beta-lactamase inhibitors; inhibition, % at 5.6 µM; hit rate 96% among 1,300; purified VIM-2, nitrocefin hydrolysis, epi-absorbance; shares compounds with VIM-2 inhibitor;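 active = inhibition of the VIM-2 beta-lactamase enzyme above about 11% from the earlier first-round screen, limit read from the data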;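 also: 0% = VIM-2 with DMSO and 100% = buffer wells without enzyme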
# * hit, by the source's call; . = no result given. Rows were chosen to be rich in hits. Some 2.1% of all compounds tested hit in one or more screens of this group.
SMILES,IMP-1 inh-1,DNA FID counter,VIM-2 inhibitor,SUMO HTRF inh,NS3 helicase inh,IMP-1 inh-2,VIM-2 FRET ctr,TEM-1 counter,VIM-2 inh conf
CN1CCN(c2ccc(NC(=O)c3cc4ccccc4o3)cc2)CC1,-3,10,40*,5,-9,-2,-2,-3,55*
CCCCN(CC)CCNC(=O)c1cc2c(=O)n(C)c3ccccc3c2s1,1,20,21*,8,-10,-2,11,-6,27*
Cc1cc(Cl)ccc1OC(C)C(=O)Nc1cnn(CCCC(=O)O)c1 (stereo not given),-2,-37,0,7,8,.,.,.,.
Cc1cccc(Nc2nnc(SCC(=O)NCc3cccs3)s2)c1,-1,-17,0,9,-3,.,.,.,.
C#CCOCCOCCOCCNc1nc(N2CCN(C(=O)[C@H]([C@@H](C)CC)n3cc([C@@H](N)CC(C)C)nn3)CC2)nc(N2CCN(C(=O)[C@H]([C@@H](C)CC)n3cc([C@@H](N)CC(C)C)nn3)CC2)n1,-2,34,-3,-13,-72,.,.,.,.
CN(CCNC(=O)c1cc2c(=O)n(C)c3ccccc3c2n1C)Cc1ccccc1,-1,13,17*,5,-16,-4,2,-8,26*
CCNc1nc(NC(C)C)nc(ON=C(C)C)n1,-4,3,-4,-14,0,.,.,.,.
C/C(=N\NC(=O)Cc1cccn1C)c1ccco1,0,-12,0,16,27,.,.,.,.
Cc1ccc(NC(=S)Nc2cccnc2)c(S(=O)(=O)N2CCCCC2)c1,-2,-8,-3,10,5,.,.,.,.
CN(C)CCCSc1nc(-c2ccccc2)nc2c1CCC2,1,6,35*,-6,-1,-2,3,-7,57*
Cc1cc(OCC(=O)NCCCN2CCOCC2)c2c(C)c(C)c(=O)oc2c1,-6,7,26*,26,12,-4,3,-6,36*
COc1ccc(CNC(=O)c2cc3c(=O)n4ccccc4nc3n(Cc3ccco3)c2=N)cc1,-7,-8,1,.,2,.,.,.,.
O=C(Nc1ccc(N2CCCCC2)cc1)c1cccnc1,-3,5,-1,3,1,.,.,.,.
COC(=O)CSc1nc(N)c(C#N)c(-c2ccc(O)cc2)c1C#N,-1,-2,18*,37,-4,-3,0,-7,36*
CCOc1ccc(CN(C)CC(=O)NCc2ccccc2)cc1,0,0,1,-4,5,.,.,.,.
COc1ccc(CCN2CC(C(=O)N3CCN(C(C)=O)CC3)CCC2=O)cc1 (stereo not given),-2,-13,-2,19,6,.,.,.,.
Cc1nc(NCCCN2CCOCC2)c2oc3ccccc3c2n1,-2,21,29*,6,-4,-4,4,-9,35*
COc1ccc(CCNC(=O)c2cc3c(=O)n4ccccc4nc3n(CCCN3CCOCC3)c2=N)cc1OC,0,46*,15*,8,-3,-3,-9,-4,21*
Cc1cc(OCC(=O)NCCCn2ccnc2)c2c(C)cc(=O)oc2c1,-2,2,28*,24,1,-4,-3,-5,36*
Cc1nc2cc(-c3ccc(Cl)cc3)nn2c(NCCN(C)C)c1C,-3,27,19*,-11,-12,-2,-3,-7,44*
O=C(Cn1cnc(S(=O)(=O)N2CCCCC2)c1)Nc1ccc(OC(F)(F)F)cc1,-3,-24,0,-3,-9,.,.,.,.
CCOc1ccc(Cl)cc1S(=O)(=O)N1CCC(C(=O)NC2CC2)CC1,-2,-10,0,8,7,.,.,.,.
Cn1c(C(=O)NCc2cccs2)cc2c(=O)n(C)c3ccccc3c21,-4,-1,-1,-4,-2,.,.,.,.
COc1ccc(-c2coc3c(C)c4oc(=O)c(CC(=O)O)c(C)c4cc23)cc1,2,-25,16*,24,15,2,-3,-10,22*
CC(=O)N(CCc1ccccc1)Cc1cc2ccc(C)c(C)c2[nH]c1=O,1,-37,0,1,32,.,.,.,.
SMILES,IMP-1 inh-1,DNA FID counter,VIM-2 inhibitor,SUMO HTRF inh,NS3 helicase inh,IMP-1 inh-2,VIM-2 FRET ctr,TEM-1 counter,VIM-2 inh conf
CC(=O)N/N=C/c1cc(C(C)C)cc(/C=N/NC(C)=O)c1O,0,-7,34*,31,-10,-1,12,-2,47*
O=C(CN1C(=O)/C(=C/c2ccccc2)SC1=S)NC1C=CS(=O)(=O)C1 (stereo not given),1,-2,-1,.,0,.,.,.,.
Cc1cc(OCC(=O)Nc2ccc(CN3CCOCC3)cc2)c2c(C)c(C)c(=O)oc2c1,-1,8,33*,-3,-47,-4,-1,-8,40*
CCOc1ccc(C(=O)OCC(=O)N2CCCC2)cc1OCC,-3,-24,-3,6,4,.,.,.,.
Cc1c(OC(C)C(=O)NCc2ccccn2)ccc2c3c(c(=O)oc12)CCC3 (stereo not given),-1,-34,19*,7,1,-2,2,-5,28*
Cc1c(OC(C)C(=O)NCCN2CCOCC2)ccc2c3c(c(=O)oc12)CCC3 (stereo not given),-2,-4,19*,19,-2,-5,2,-13,26*
CCOc1ccc(Nc2cc(C)nc3c(C)cccc23)cc1,0,4,0,14,-5,.,.,.,.
Cc1c(OCC(=O)NCCCn2ccnc2)ccc2c3c(c(=O)oc12)CCC3,-1,6,48*,7,-4,-3,-8,-13,58*
Cc1ccc(-c2nn3c(C)nnc3c3ccccc23)cc1S(=O)(=O)NCCN1CCOCC1,-3,1,42*,20,1,-3,3,-3,58*
O=C(NCCc1ccc(Cl)cc1)c1ccc2c(c1)OCCO2,-3,-15,0,-17,6,.,.,.,.
S=c1[nH]nc(-c2ccn[nH]2)n1-c1ccccc1Cl,-4,-3,17*,18,-1,-3,34*,-4,22*
CCN1CCN(CC(=O)n2c3c(c4ccccc42)CC(C)CC3)CC1 (stereo not given),0,16,19*,4,-24,-1,28*,-3,29*
CCc1cc(=O)oc2c3c(cc(OCC(=O)NCc4ccco4)c12)OC(C)(C)CC3,1,-26,4,24,17,.,.,.,.
Nc1ccc(S(=O)(=O)Nc2nc3ccccc3o2)cc1,0,-1,0,-2,12,.,.,.,.
O=C1c2ccccc2C(=O)c2c(NCCCN(CCO)CCO)cccc21,-4,89*,22*,-16,4,-4,-3,-13,36*
